Assay results as given in ChEMBL document CHEMBL4819012, “Discovery of novel 2-aryl-3-sulfonamido-pyridines (HoAns) as microtubule polymerization inhibitors with potent antitumor activities” (Eur J Med Chem, 2021).

Assays:
NCI-H460 = assay: Antiproliferative activity against human NCI-H460 cells assessed as cell viability measured after 72 hrs by MTS method; type: functional, cell-based; details: NCI-H460, 72 h
How it was run: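 Log-phase cells plated at 5×10^3–6×10^3 per well for 24 h, then given graded compound concentrations in fresh medium for 72 h, five replicate wells. Medium replaced with medium containing 10% MTS, 30 min or more at 37 °C in dark; OD 490 nm read. IC50 by nonlinear regression; mean ± SD of at least three experiments.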

[1] = target: Tubulin beta (Homo sapiens) (UniProt P68371+Q9H4B7+Q13509+P04350+Q3ZCM7+P07437+Q13885+Q9BVA1+Q9BUF5+A6NNZ2); assay: Inhibition of N,N'-Ethylenebis(iodoacetamide) binding to beta tubulin in human SW-620 cells at 20 to 40 uM preincubated for 2 hrs followed by addition of EBI and measured after 2 hrs by western blot assay; type: cell-based; details: dose 20-40 µM
How it was run: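 SW620 cells (5×10^5 per well) pretreated for 2 h with 10, 20 or 40 μM of test agent or DMSO, then given 100 μM EBI for 2 h. Lysed in SDS loading buffer. β-tubulin and β-tubulin–EBI adduct bands resolved by western blot probed with anti-β-tubulin.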

SW-620 [2] = assay: Induction of cell cycle arrest in human SW-620 cells assessed as accumulation of cells in S phase at 0.5 uM measured after 24 hrs by PI staining based flow cytometry method (reference value: 46.12%); type: functional
SW-620 [3] = assay: Induction of cell cycle arrest in human SW-620 cells assessed as accumulation of cells in G2 phase at 0.5 uM measured after 24 hrs by PI staining based flow cytometry method (reference value: 13.83%); type: functional
[4] = Toxicity against Athymic nude mouse xenografted with SW-620 cells assessed as toxicity in lung at 25 mg/kg per two days, po measured after 20 days by H and E staining method; type: organism-based; details: in vivo, 480 h, time 20 day
How it was run: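 At the end of the 20-day oral SW620 xenograft study (25 mg/kg every 2 days, n = 6), heart, liver, spleen, lung and kidney were fixed in 4% paraformaldehyde and embedded in paraffin. 4 μm sections stained with Mayer hematoxylin 5 min and eosin-phloxine 2 min, then examined by light microscopy.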

RKO = assay: Induction of cell cycle arrest in human RKO cells assessed as accumulation of cells in G2 phase at 0.5 uM measured after 24 hrs by PI staining based flow cytometry method (reference value: 10.79%); type: functional

IC50 (NCI-H460) [nM] | inhibition [1] | Structure (SMILES) | Activity (SW-620 [2]) [%] | Activity (SW-620 [3]) [%] | Activity [4] | Activity (RKO) [%]
2040 | Dose-Dependent Effect | COc1ccc(S(=O)(=O)Nc2cccnc2Nc2ccc(O)cc2)cc1 [ABT-751] | – | – | – | –
– | – | COc1ccc(S(=O)(=O)Nc2cccnc2-c2ccc(C#N)c(F)c2)cc1 | 42.53 | 14.44 | Non-Toxic | 16.65
